NPY-Y1 antag = NPY-Y1 (human) receptor antagonism; P25929; AID 1040; hit rate 1% among 200,000; inhibition, % at 3.6 µM; HEK293-CNG Y1 cells, membrane potential fluorescence; NPY at EC95, then isoproterenol;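 active = inhibition above the campaign mean inhibition of all tested compounds plus 3 SD, cut at about 20% in these data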;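 also: 0% = DMSO wells given NPY plus isoproterenol and 100% = isoproterenol alone without NPY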
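Material: HEK293 cells with Y1 receptor plus CNG channel; times: compound incubation 1 h at room temperature, readout 45 min post-stimulation; signal: fluorescence, membrane potential probe; read-out basis: fluorescence ratio normalized to % inhibition between controls; benchmarks: full-block control isoproterenol-only wells, zero-block control NPY plus isoproterenol wells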
NPY-Y1 PAM-ag = potentiates or activates human NPY-Y1 receptor. P25929. NPY-Y1 expressing cells, potentiator/agonist activation. activation, % at 3.6 µM. hit rate 0.37% among 220,000. AID 1304; in the data active = activation above about 33%, passing the limit was not always enough;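 also: cells stimulated with NPY at EC10 then isoproterenol at EC100; 0% = low agonist plus stimulus and 100% = saturating agonist plus stimulus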
NPY-Y2 PAM-ag = human NPY-Y2 potentiation or agonism, primary screen; AID 1359; P49146; activation, % at 3.6 µM; hit rate 0.45% among 220,000; cells expressing NPY-Y2, potentiator/agonist read-out; in the data active = activation above about 27%;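 also: cells stimulated with NPY near EC25 plus isoproterenol at EC100; 0% = vehicle plus submaximal agonist and 100% = vehicle plus saturating agonist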
Target sequence (P49146 whole entry, looked up): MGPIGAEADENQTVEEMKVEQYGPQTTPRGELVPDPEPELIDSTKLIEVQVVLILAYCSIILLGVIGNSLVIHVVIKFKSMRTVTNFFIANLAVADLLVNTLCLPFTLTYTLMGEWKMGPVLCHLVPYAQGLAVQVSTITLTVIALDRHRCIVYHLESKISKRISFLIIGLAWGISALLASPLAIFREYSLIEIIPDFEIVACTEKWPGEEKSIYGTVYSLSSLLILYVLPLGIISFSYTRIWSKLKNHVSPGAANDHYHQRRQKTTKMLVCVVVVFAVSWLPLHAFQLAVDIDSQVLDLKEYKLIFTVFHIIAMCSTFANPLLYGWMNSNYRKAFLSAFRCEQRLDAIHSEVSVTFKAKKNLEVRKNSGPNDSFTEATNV
NPY-Y2 antag = blocks the human neuropeptide Y Y2 receptor; P49146; NPY-Y2 expressing cells, antagonist mode; inhibition, % at 2.7 µM; hit rate 0.99% among 140,000;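 also: 0% = vehicle with agonist challenge and 100% = reference antagonist with challenge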
NPY1 antag conf = confirmation of human neuropeptide Y receptor Y1 antagonists; shares compounds with NPY-Y1 antag; AID 1254; inhibition, % at 3.6 µM; hit rate 21% among 1,200; HEK293-CNG NPY-Y1, membrane potential fluorescence, cAMP; NPY challenge against isoproterenol-raised cAMP; in the data active = inhibition above about 20%;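 also: 0% = vehicle with agonist plus stimulus and 100% = stimulus alone without agonist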
NPY2 antag ctr = antagonizes human NPY-Y2, counter-screen to NPY-Y1 antagonists | shares compounds with NPY-Y1 antag | HEK293 NPY-Y2 CNG membrane potential fluorescence, antagonism; cells given NPY, then isoproterenol | inhibition, % at 3.6 µM | hit rate 28% among 1,200 | AID 1255;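 also: 0% = DMSO with agonist challenge and 100% = reference antagonist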
The depositor's hits bear a star; x = no result shown. An excerpt weighted towards active compounds, which were near 1.8% of everything screened. Rule as the data show it, unless noted: active = inhibition above about 17%; inactive = the rest.

SMILES	NPY-Y1 antag	NPY-Y1 PAM-ag	NPY-Y2 PAM-ag	NPY-Y2 antag	NPY1 antag conf	NPY2 antag ctr
NC(CCCCCP(=O)(c1ccccc1)c1ccccc1)C(=O)O (stereo not given)	x	17	9	x	x	x
O=C(N/N=C/c1cccc([N+](=O)[O-])c1)c1cc(-c2ccc3c4c(cccc24)CC3)n[nH]1	-5	2	24	0	x	x
CCCN(CCC)S(=O)(=O)c1ccc(C(=O)N2CCCc3ccccc32)cc1	4	-2	1	5	x	x
Cc1cccc(Nc2c3c(nc4ccccc24)CCC3)c1	x	-29	-28	x	x	x
Clc1ccccc1CSc1cc2c(nn1)-c1ccccc1CC2	23*	-11	-10	12	4	8
CCN(C(=O)COC(=O)c1ccc(Br)o1)C1CCCCC1	10	-6	-16	x	x	x
Cc1cc(C)c(C#N)c(SCc2[nH]nc3c2C(c2ccc(F)cc2)C(C#N)=C(N)O3)n1 (stereo not given)	42*	-41	-15	11	57*	41*
CCOC(=O)c1ccc(-n2c(C)nc3ccc(Br)cc3c2=O)cc1	x	8	-7	x	x	x
O=C(CCCc1cccs1)Nc1nc(-c2ccc(F)cc2)cs1	25*	-33	-10	15	19	16
COC(=O)c1ccc(NC(=O)c2ccc(CN3CCOCC3)cc2)cc1	-10	-2	18	2	x	x
COc1ccc(CCN2C(=O)C(O)=C(C(=O)c3ccco3)C2c2cccs2)cc1OC (stereo not given)	23*	-27	-17	6	7	7
N=C1C(c2nc3ccccc3s2)=C(O)CN1NC(=O)c1c[nH]c2ccccc12	28*	18	16	x	26*	28*
Cn1c(C(=O)N(Cc2ccccc2)Cc2cccs2)cc2sccc21	21*	-25	-18	7	6	5
Cc1cccc(NC(=O)c2cc(-c3ccccn3)nc3ccccc23)c1C	39*	-122	-59	x	25*	23*
CC(NC(=O)COC(=O)CCNC(=O)c1ccco1)C12CC3CC(CC(C3)C1)C2 (stereo not given)	20*	-31	-25	4	22*	27*
c1ccc2c(N3CCOCC3)nc(-c3ccncc3)nc2c1	-1	7	14	2	x	x
COc1ccc(N2CCN(C(c3cccc(OC)c3OC)c3nnnn3C3CCCC3)CC2)cc1 (stereo not given)	23*	-43	-13	9	22*	9
Cc1cccn2c(CN3CCCC(c4ccccc4)C3)c(C(=O)N3CCOCC3)nc12 (stereo not given)	7	1	1	x	x	x
CCc1nccn1S(=O)(=O)c1ccc2ccc(C)cc2c1	34*	-36	-43	15	16	15
O=C1CCCC/C1=C/Nc1cccc(C(F)(F)F)c1	7	-1	0	x	x	x
O=C(C1c2ccccc2C(=O)N2CCc3ccccc3C12)N1CCN(Cc2ccccc2)CC1 (stereo not given)	22*	6	-1	10	6	3
COc1ccc(C(C)(C)C)cc1S(=O)(=O)N1CCC(C(N)=O)CC1	23*	-4	-4	-1	0	0
Cc1ccc(C(=O)NCC(=O)N/N=C/c2cccs2)cc1C	1	8	8	x	x	x
CCOC(=O)C(C(=O)OCC)c1cc(Br)c2noc3c2c1C(=O)c1ccccc1-3	1	-17	-6	2	x	x
N#C/C(=N\Nc1ccc([N+](=O)[O-])cc1)C(=N)N1CCOCC1	x	-1	-1	x	x	x
SMILES	NPY-Y1 antag	NPY-Y1 PAM-ag	NPY-Y2 PAM-ag	NPY-Y2 antag	NPY1 antag conf	NPY2 antag ctr
COc1ccc(Nc2ccc(C(=O)O)cc2[N+](=O)[O-])cc1	22*	-21	3	6	4	9
CCOCC(=O)N(CC)Cc1ccccc1	2	-5	5	x	x	x
Cn1c(N)c(C(=O)COC(=O)CCc2c[nH]c3ccccc23)c(=O)n(C)c1=O	18	-26	-27	6	x	x
CC(C)COc1ccc(Br)cc1CNC(C)(C)C	28*	1	26	x	20	10
CCSc1nc(C2CC2)cc(-c2cccs2)c1C#N	22*	-18	-17	3	7	8
C[n+]1c2n(c3ccccc31)N=C(c1cc(C(C)(C)C)c(O)c(C(C)(C)C)c1)CS2	65*	-32	-28	x	48*	39*

Source: PubChem BioAssay (The Scripps Research Institute Molecular Screening Center)
